Bioassay records from PubChem.
The list is not random: actives were taken first. Their share in the collection is about 2.9%.
M1 PAM parental: nonselective calcium activators in parental CHO-K1 cells, primary screen, counter-screen for M1 PAM project, cell-based, Fluo-8 calcium fluorescence, full deck, 1536-well. ATP EC20; 0% at ATP EC20, 100% at ATP max. activation, % at 3 µM. 360,000 compounds, 0.02% hits;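 active means activation above the run cutoff, the mean activation of all test compounds plus 3 SD, cut at about 40% in these data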;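 further: peak over basal fluorescence ratio in a 140 s read after ATP addition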
CHO-K1 Ca antag: nonselective inhibitor or artifact in parental CHO-K1 cells | ATP-induced calcium, Fluo-8 fluorescence | inhibition, % at 3 µM | 360,000 compounds, 0.6% hits | AID 602250;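 active means inhibition above a per-plate cutoff, the plate's mean sample inhibition plus 3 SD, cut at about 24% in these data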
CHO parental Ca: ATP-evoked calcium signal inhibitors, parental CHO, primary screen, counter-screen for OX1R antagonist project, cell-based, fluorescence, Fluo-8 calcium dye; parental CHO-K1, ATP-induced calcium, Fluo-8 fluorescence; inhibition, % at 5.6 µM; AID 463079, 2010; 330,000 compounds, 0.63% hits;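 active means inhibition above that plate's mean sample inhibition plus 3 SD, cut at about 26% in these data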
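Material: Parental CHO cells | Reagent: ATP | Compound dosing: Single nominal dose of 5.6 µM per compound | Detection: Intracellular calcium via Fluo-8 no-wash fluorescent dye | Read-out: % inhibition of ATP-induced calcium mobilization | Benchmarks: Low control ATP plus DMSO, high control DMSO only | Replicates: Singlicate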
CHO-K1 Ca ag: counter-screen for M1 agonists: effect in parental CHO-K1 cells; Fluo-8 calcium fluorescence; scaled to maximal ATP response, vehicle zero; activation, % at 3 µM; 360,000 compounds, 0.48% hits; AID 602248, 2012; in the data active means activation above about 15%;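 further: untransfected CHO-K1 host cells lacking M1 receptor as counterscreen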
OX1R antag-1: antagonists of human orexin 1 receptor (OX1R) | Orexin/Hypocretin receptor type 1 (Homo sapiens), O43613 | OX1R-expressing cells, FRET antagonist read-out | inhibition, % at 6.6 µM | 330,000 compounds, 1.8% hits | AID 485270, 2010; in the data active means inhibition mostly above about 38%, no sharp cut-off; inactive means mostly below about 40%
Target sequence (O43613 whole entry, looked up): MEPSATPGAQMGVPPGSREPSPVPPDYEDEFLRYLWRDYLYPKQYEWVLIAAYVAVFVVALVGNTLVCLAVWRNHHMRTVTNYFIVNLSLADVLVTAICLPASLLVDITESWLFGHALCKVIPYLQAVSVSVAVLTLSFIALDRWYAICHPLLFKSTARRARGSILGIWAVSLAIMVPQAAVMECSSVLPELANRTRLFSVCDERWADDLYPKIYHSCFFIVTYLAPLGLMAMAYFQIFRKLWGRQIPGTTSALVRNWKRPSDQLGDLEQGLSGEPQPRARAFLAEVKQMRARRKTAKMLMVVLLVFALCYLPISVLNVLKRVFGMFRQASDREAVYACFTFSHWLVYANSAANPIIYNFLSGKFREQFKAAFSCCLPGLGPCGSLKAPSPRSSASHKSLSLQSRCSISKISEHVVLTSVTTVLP
OX1R antag-2: OX1R (HCRTR1) antagonists, primary screen, fluorescence, CHO/OX1R cells, Fluo-8 calcium, orexin A. Orexin/Hypocretin receptor type 1 (Homo sapiens), O43613. Fluo-8 calcium fluorescence. inhibition, % at 5 µM. 330,000 compounds, 0.43% hits. AID 434989, 2010;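 active means inhibition above its plate's threshold, mean inhibition of all tested compounds on the plate plus 3 SD, cut at about 37% in these data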
Each line names hits and unclear results; the compound was inactive in the other large screens.

Cc1cc(NC(=O)COC(=O)CC2CCCC2)c([N+](=O)[O-])cc1C	none
CCCCOc1ccc(/C=N/NC(=S)Nc2cc(C)ccc2C)cc1	CHO-K1 Ca antag 28.0
CC(=NNc1nc2ccccc2s1)c1ncccn1	CHO-K1 Ca antag 27 (no result: CHO parental Ca, OX1R antag-1, OX1R antag-2)
CC(C)CCN1CCN(Cc2cc3ccccc3[nH]2)CC1CCO (stereo unspecified)	CHO-K1 Ca ag 16
O=C(N/N=C/c1ccc([N+](=O)[O-])o1)c1ccncc1	OX1R antag-1 54.5
CC(=O)c1cc(F)c(N2CCN(C(=O)Cc3ccccc3)CC2)cc1C	OX1R antag-2 59
COc1ccc(S(=O)(=O)N2CCOC2CNC(=O)C(=O)NCC(C)C)cc1OC (stereo unspecified)	none
COc1ccc(CCNC(=O)CCc2ccc(S(=O)(=O)NC(C)C)cc2)cc1OC	none
O=C1Nc2ccc(Br)cc2C12NNc1ccccc1O2 (stereo unspecified)	CHO parental Ca 78, OX1R antag-2 60
Cc1ccc(-c2nnc(NC(=O)c3ccco3)s2)cc1	none
CN(C)c1ccc(-c2ccc3oc(-c4ccsc4)cc(=O)c3c2)cn1	OX1R antag-1 57
Cc1cc(C(=O)Nc2cccc3c2O[C@H](CN(C)CC2CC2)[C@@H](C)CN([C@H](C)CO)C3=O)n(C)n1	M1 PAM parental 56
O=C(Nc1ccccc1)Nc1ccc(-n2ccc(C(F)(F)F)n2)cc1	CHO-K1 Ca antag 25.7, CHO parental Ca 41.2, CHO-K1 Ca ag 16.7
CCOC(=O)C1=C(COC(=O)c2sccc2C)NC(=O)NC1C (stereo unspecified)	none
O=C(NC1CC1)C1CCN(c2ncnc3c2sc2cccc(F)c23)CC1	OX1R antag-1 68
COc1cc(NC(=O)C/C(C)=N/NC(=O)C(=O)NCCO)c(OC)cc1Cl	CHO-K1 Ca antag 55.2
O=C1C(=O)N(CCN2CCOCC2)C(c2ccc([N+](=O)[O-])cc2)/C1=C(/O)c1ccc2c(c1)OCO2 (stereo unspecified)	none
O=C(O)CC(CC(=O)O)(C(=O)O)c1ccccc1	none
O=C(c1[nH]ncc1-c1ccccc1)C1CO1 (stereo unspecified)	CHO-K1 Ca ag 19
Cc1cc(C(=O)CSc2nc3ccccc3o2)c(C)n1CC1CCCO1 (stereo unspecified)	OX1R antag-2 39
C=CCNC(=O)c1cc2c(=O)n3cc(C)ccc3nc2nc1NCC1CCCO1 (stereo unspecified)	OX1R antag-1 47 (no result: M1 PAM parental, CHO-K1 Ca antag, CHO-K1 Ca ag)
Cc1cccc(CSCCNC(=O)c2ccc(N(C)S(=O)(=O)c3ccccc3)cc2)c1	none
CC1(C(=O)NS(=O)(=O)c2ccccc2OC(F)(F)F)CCN1C(=O)c1ccccc1 (stereo unspecified)	none (no result: CHO parental Ca, OX1R antag-1, OX1R antag-2)
CCN(C(=O)c1ccc(NC(=O)c2ccco2)cc1)c1ccccc1	none (no result: CHO parental Ca, OX1R antag-1, OX1R antag-2)
Cc1ccc(S(=O)(=O)N2CCN(C(=O)Cn3c(=O)oc4ccccc43)CC2)c(C)c1	none
